Experimental data from ChEMBL document CHEMBL1139354, “New derivatives of farnesylthiosalicylic acid (salirasib) for cancer treatment: farnesylthiosalicylamide inhibits tumor growth in nude mice models” (J Med Chem, 2009).
Activity calls are given as the source filed them. The calls are words filed in the database; no cut-off is given here.

What was measured:
PANC-1 [1] = assay: Cytotoxicity against human PANC1 cells after 5 to 7 days; type: functional, cell-based
How it was run: (§1)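 U87 or Panc-1 cells were seeded at 5000 per well in DMEM/10% FCS and grown 24 h. Cells were then exposed to 6.25-100 µM in medium with 0.1% DMSO, or to vehicle. After 5-7 days cells were counted directly and IC50 was read from growth curves (2 independent experiments, n = 8, mean ± SD).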

[2] = Cytotoxicity against human U87 cells after 5 to 7 days; type: functional, cell-based, U-87MG ATCC; conditions: U-87 MG; how it was run: as §1
[3] = Elimination half life in Sprague-Dawley rat at 40 mg/kg, po; type: ADME, organism-based; parameters: dose 40 mg/kg, route oral; conditions: in vivo
[4] = Cmax in Sprague-Dawley rat at 40 mg/kg, po; type: ADME, organism-based; parameters: dose 40 mg/kg, route oral; conditions: in vivo
[5] = AUC (0 to infinity) in Sprague-Dawley rat at 40 mg/kg, po; type: ADME, organism-based; parameters: time infinity, dose 40 mg/kg, route oral; conditions: plasma
PANC-1 [6] = assay: Effect on Ras signaling in human PANC1 cells assessed as inhibition of total Ras-GTP level at 50 uM after 24 hrs by immunoblot method; type: functional; conditions: PANC-1, 24 h
How it was run: (§2)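 Cells were seeded at 1.5 × 10⁶ per 10-cm dish, grown 24 h, then exposed to 50 µM or 0.1% DMSO for 24 h. Lysates in Tris pH 7.6/MgCl2/NaCl/NP40/DTT buffer went through a GST-Raf-RBD pull-down, followed by immunoblots with pan-Ras or isoform-specific antibodies. Bands were detected by ECL and quantified by densitometry. Inhibition was calculated as control active-Ras % minus treated active-Ras % (mean ± SD).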

PANC-1 [7] = assay: Effect on Ras signaling in human PANC1 cells assessed as inhibition of KRas-GTP level at 50 uM after 24 hrs by immunoblot method; type: functional; conditions: PANC-1, 24 h; how it was run: as §2
PANC-1 [8] = assay: Effect on Ras signaling in human PANC1 cells assessed as inhibition of NRas-GTP level at 50 uM after 24 hrs by immunoblot method; type: functional; conditions: PANC-1, 24 h; how it was run: as §2
[9] = Effect on Ras signaling in human U87 cells assessed as inhibition of total Ras-GTP level at 50 uM after 24 hrs by immunoblot method; type: functional, cell-based; conditions: U-87MG ATCC; how it was run: as §2
[10] = Effect on Ras signaling in human U87 cells assessed as inhibition of KRas-GTP level at 50 uM after 24 hrs by immunoblot method; type: functional, cell-based; conditions: U-87MG ATCC; how it was run: as §2
[11] = Effect on Ras signaling in human U87 cells assessed as inhibition of NRas-GTP level at 50 uM after 24 hrs by immunoblot method; type: functional, cell-based; conditions: U-87MG ATCC; how it was run: as §2
U-87MG ATCC = assay: Antitumor activity against human U87 cells xenografted CD1-Nu mouse at 100 mg/kg, po twice daily assessed as increase tumor volume after 9 days; type: functional, organism-based; parameters: dose 100 mg/kg
How it was run: (§3)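 Nude mice under ketamine/xylazine received 5 × 10⁵ U87 cells into the striatum (1 µL/min for 5 min). Gd-DTPA contrast MRI on day 4 confirmed tumors and mice were grouped by size. From day 5 they received 100 mg/kg orally twice a day in corn oil, or vehicle. Tumor volumes were read from T1-weighted follow-up MRI. Normalized growth was taken as (follow-up volume − initial volume)/initial volume (n = 7, Mann-Whitney).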

[12] = Effect on Ras signaling in human U87 cells assessed as decrease in phospho-ERK level at 50 uM after 24 hrs by immunoblot method; type: functional, cell-based; conditions: U-87MG ATCC
How it was run: (§4)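 Cells were seeded at 1.5 × 10⁶ per 10-cm dish, grown overnight in 10% FCS, then treated with 50 µM or 0.1% DMSO for 24 h. Lysates in Tris pH 7.6/MgCl2/NaCl/NP40/DTT buffer were immunoblotted for phospho-ERK1/2 and phospho-Akt, with β-tubulin as loading reference. Detection was by ECL.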

[13] = Effect on Ras signaling in human U87 cells assessed as decrease in phospho-AKT level at 50 uM after 24 hrs by immunoblot method; type: functional, cell-based; conditions: U-87MG ATCC; how it was run: as §4
PANC-1 [14] = assay: Effect on Ras signaling in human PANC1 cells assessed as decrease in phospho-ERK level at 50 uM after 24 hrs by immunoblot method; type: functional, cell-based; how it was run: as §4
PANC-1 [15] = assay: Effect on Ras signaling in human PANC1 cells assessed as decrease in phospho-AKT level at 50 uM after 24 hrs by immunoblot method; type: functional, cell-based; how it was run: as §4
[16] = Elimination half life in Sprague-Dawley rat at 100 mg/kg, po; type: ADME, organism-based; parameters: dose 100 mg/kg, route oral; conditions: in vivo
How it was run: (§5)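 Male Sprague-Dawley rats (275-285 g) given a single oral dose of 100 mg/kg in corn oil. Arterial blood was taken under anesthesia at 10-330 min (4 animals per time point). Plasma was protein-precipitated with acetonitrile, propranolol served as internal standard, and samples were run on isocratic C18 LC-MS/MS (calibration 1-2500 ng/mL). Parameters came from a noncompartmental fit of the mean concentration-time data.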

[17] = Cmax in Sprague-Dawley rat at 100 mg/kg, po; type: ADME, organism-based; parameters: dose 100 mg/kg, route oral; conditions: in vivo; how it was run: as §5
[18] = AUC (0 to infinity) in Sprague-Dawley rat at 100 mg/kg, po; type: ADME, organism-based; parameters: time infinity, dose 100 mg/kg, route oral; conditions: plasma; how it was run: as §5
[19] = Antitumor activity against human U87 cells xenografted CD1-Nu mouse at 100 mg/kg, po twice daily assessed as inhibition of tumor growth after 4 days; type: functional, U-87MG ATCC; conditions: U-87 MG, 96 h; how it was run: as §3
[20] = Antitumor activity against human U87 cells xenografted CD1-Nu mouse at 100 mg/kg, po twice daily assessed as inhibition of tumor growth after 9 days; type: functional, U-87MG ATCC; conditions: U-87 MG, 216 h; how it was run: as §3
PANC-1 [21] = assay: Antitumor activity against human PANC1 cells xenografted CD1-Nu mouse at 100 mg/kg, po daily assessed as decrease in tumor weight after 18 days
[22] = Effect on Ras signaling in human U87 cells assessed as inhibition of HRas-GTP level at 50 uM after 24 hrs by immunoblot method; type: functional, cell-based; conditions: U-87MG ATCC; how it was run: as §2

Row | Compound | IC50 (PANC-1 [1]) [µM] | IC50 [2] [µM] | inhibition at 50 µM (PANC-1 [6]) [%] | inhibition at 50 µM (PANC-1 [7]) [%] | inhibition at 50 µM (PANC-1 [8]) [%] | inhibition [9] [%] | inhibition [10] [%] | inhibition [11] [%] | further results
1 | CC(C)=CCC/C(C)=C/CC/C(C)=C/CSc1ccccc1C(=O)O [SALIRASIB] | 35 | 50 | – | – | – | – | – | – | half-life [3]: 2.36 h; Cmax [4]: 2160 ng/mL; AUC(0-inf) [5]: 6210 ng·h/mL
2 | CNC(=O)c1ccccc1SC/C=C(\C)CC/C=C(\C)CCC=C(C)C | 10 | 18 | 39.7 | 52 | 18.8 | 34.7 | 32.6 | 22.5 | –
3 | CC(C)=CCC/C(C)=C/CC/C(C)=C/CSc1ccccc1C(N)=O | 20 | 10 | 37.4 | 56 | 8.6 | 33 | 50.8 | 37.3 | Activity (U-87MG ATCC): Active; Activity [12]: Active; Activity [13]: Active; Activity (PANC-1 [14]): inactive; Activity (PANC-1 [15]): inactive; half-life [16]: 5.23 h; Cmax [17]: 371 ng/mL; AUC(0-inf) [18]: 1810 ng·h/mL; inhibition in vivo at 100 mg/kg [19]: 80%; inhibition in vivo at 100 mg/kg [20]: 50%; Activity (PANC-1 [21]): Active
4 | CC(C)=CCC/C(C)=C/CC/C(C)=C/CSc1ccccc1C(=O)OC(C)C | 70 | 52 | – | – | – | – | – | – | –
5 | CC(C)=CCC/C(C)=C/CC/C(C)=C/CSc1ccccc1C(=O)N(C)C | 22 | 20 | 38.6 | 48 | 13.6 | 45.4 | 28 | 41 | inhibition [22]: 14%
6 | CC(C)=CCC/C(C)=C/CC/C(C)=C/CSc1ccccc1C(=O)OCc1ccccc1 | 95 | 30 | – | – | – | – | – | – | –
7 | COCOC(=O)c1ccccc1SC/C=C(\C)CC/C=C(\C)CCC=C(C)C | 12 | 10 | 2.6 | 19.9 | – | – | 4.8 | 5.1 | –
8 | COC(=O)c1ccccc1SC/C=C(\C)CC/C=C(\C)CCC=C(C)C | 30 | 10 | 5.3 | 11.9 | – | – | 23.8 | 18.7 | –
